Laboratory results: ChEMBL document CHEMBL1147738, “Potent and selective mitogen-activated protein kinase kinase (MEK) 1,2 inhibitors. 1. 4-(4-bromo-2-fluorophenylamino)-1- methylpyridin-2(1H)-ones” (J Med Chem, 2006)
In brackets after ≈: the same amount, converted by molar mass.

Key:
[1] = molecular target: Mitogen-activated protein kinase 8 (Homo sapiens) (UniProt P45983); test: Inhibition of JNK/SAPK1c at 10 uM
Summary of the method: (§1)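 Kinase panel run at Upstate (Dundee). Each compound was tested at 10 µM against each enzyme and reported as % inhibition.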

[2] = Volume of distribution in rat; format: ADME, organism-based; details: Sprague-Dawley, in vivo, read-out: Vdss
Summary of the method: (§2)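 Male Sprague Dawley rats (6-10 weeks) received IV 1 mg/kg (10% DMSO/90% saline) and PO 10 mg/kg (1% CMC/0.5% Tween 80). Serial tail-vein plasma was taken up to 24 h (IV) or 72 h (PO) and analysed by LC/MS/MS (9 ng/mL to 20 µg/mL). Parameters were calculated non-compartmentally.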

Homo sapiens = species: Homo sapiens; details: at 10 µM
[3] = molecular target: Rho-associated protein kinase 2 (Homo sapiens) (UniProt O75116); test: Inhibition of ROCK 2 at 10 uM; summary of the method: as §1
Rattus norvegicus [4] = test: AUC in rat at 1 mg/kg, iv; format: ADME, organism-based, Sprague-Dawley, Plasma; set-up: dose 1 mg/kg, route intravenous; details: in vivo
Summary of the method: (§3)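 Male Sprague Dawley rats (6-10 weeks), fed ad lib, dosed IV at 1 mg/kg (1 mg/mL in 10% DMSO/90% normal saline, 1 mL/kg). Tail-vein EDTA blood sampled 1, 5, 15, 30 min and 1, 2, 4, 8, 12, 24 h. Plasma analysed by LC/MS/MS after methanol protein precipitation, range 9 ng/mL to 20 µg/mL. Parameters derived by non-compartmental analysis.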

[5] = molecular target: Dual specificity tyrosine-phosphorylation-regulated kinase 1A (Homo sapiens) (UniProt Q13627); test: Inhibition of DYRK1a at 10 uM; summary of the method: as §1
[6] = molecular target: Tyrosine-protein kinase Lck (Homo sapiens) (UniProt P06239); test: Inhibition of LCK at 10 uM; summary of the method: as §1
[7] = molecular target: Cyclin-dependent kinase 2/cyclin A (Homo sapiens) (UniProt P24941+P20248+P78396); test: Inhibition of CDK2/cyclin A at 10 uM; format: protein-complex assay; summary of the method: as §1
[8] = molecular target: cAMP-dependent protein kinase (PKA) (Homo sapiens) (UniProt P22694+P17612+P22612); test: Inhibition of PKA at 10 uM; format: protein assay; summary of the method: as §1
[9] = Clearance in presence of human hepatocytes; format: ADME, cell-based, Liver, Hepatocyte
Summary of the method: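 Human hepatocytes (fresh or cryopreserved) diluted to 2 x 10⁶ viable cells/mL in supplemented Krebs-Henseleit buffer pH 7.3, mixed 1:1 with 2 µM compound working solution. Incubated at 37 °C, 5% CO₂, duplicates, one plate per timepoint. Quenched with labetalol internal standard and centrifuged; compound remaining measured by LC-MS/MS (ESI+, MRM).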

[10] = molecular target: MAP kinase-activated protein kinase 2 (Homo sapiens) (UniProt P49137); test: Inhibition of MAPKAP-K2 at 10 uM; summary of the method: as §1
[11] = Half life in rat at 1 mg/kg, iv; format: ADME, organism-based; set-up: dose 1 mg/kg, route intravenous; details: Sprague-Dawley, in vivo; summary of the method: as §3
Rattus norvegicus [12] = test: AUC in rat at 10 mg/kg, po; format: ADME, organism-based, Sprague-Dawley, Plasma; set-up: dose 10 mg/kg, route oral; details: in vivo
Summary of the method: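 Male Sprague Dawley rats (6-10 weeks) were given 10 mg/kg by oral gavage (2 mg/mL in 1% CMC/0.5% Tween 80, 5 mL/kg). Tail-vein EDTA blood was drawn at 15 and 30 min and 1, 2, 4, 8, 12, 24, 48, 72 h. Plasma was quantified by LC/MS/MS after methanol precipitation. Parameters came from non-compartmental analysis.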

[13] = molecular target: AMP-activated protein kinase, AMPK (Homo sapiens) (UniProt P54646+O43741+P54619+Q9UGJ0+Q9Y478+Q13131+Q9UGI9); test: Inhibition of AMPK at 10 uM; format: protein-complex assay; summary of the method: as §1
[14] = molecular target: Ribosomal protein S6 kinase (P70S6K) (Homo sapiens) (UniProt Q9UBS0+P23443); test: Inhibition of p70 S6K at 10 uM; format: protein-complex assay; summary of the method: as §1
[15] = molecular target: Protein kinase C alpha type (Homo sapiens) (UniProt P17252); test: Inhibition of PKCa at 10 uM; summary of the method: as §1
[16] = molecular target: Ribosomal protein S6 kinase alpha-5 (Homo sapiens) (UniProt O75582); test: Inhibition of MSK1 at 10 uM; summary of the method: as §1
[17] = molecular target: Mitogen-activated protein kinase 14 (Homo sapiens) (UniProt Q16539); test: Inhibition of SAPK2a/p38 at 10 uM; summary of the method: as §1
[18] = molecular target: Casein kinase II (Homo sapiens) (UniProt P67870+P68400+P19784); test: Inhibition of CK2 at 10 uM; format: protein-complex assay; summary of the method: as §1
[19] = molecular target: T1, Serine/threonine-protein kinase Chk1 (Homo sapiens) (UniProt O14757); test: Inhibition of CHK1 at 10 uM; summary of the method: as §1
T1 sequence (whole entry): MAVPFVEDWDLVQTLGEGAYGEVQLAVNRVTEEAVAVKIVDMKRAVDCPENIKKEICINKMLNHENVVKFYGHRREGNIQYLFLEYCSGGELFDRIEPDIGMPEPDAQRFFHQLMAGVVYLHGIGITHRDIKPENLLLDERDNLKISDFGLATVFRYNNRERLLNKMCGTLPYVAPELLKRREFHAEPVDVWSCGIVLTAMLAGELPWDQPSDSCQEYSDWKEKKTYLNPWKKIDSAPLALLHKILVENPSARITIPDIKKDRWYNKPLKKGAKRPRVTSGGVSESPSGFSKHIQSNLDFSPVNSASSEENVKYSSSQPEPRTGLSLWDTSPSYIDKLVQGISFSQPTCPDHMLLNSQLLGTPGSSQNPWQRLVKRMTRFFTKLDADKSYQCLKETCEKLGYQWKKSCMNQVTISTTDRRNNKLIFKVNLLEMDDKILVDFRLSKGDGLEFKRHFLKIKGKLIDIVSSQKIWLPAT

[20] = molecular target: Ribosomal protein S6 kinase alpha-1 (Homo sapiens) (UniProt Q15418); test: Inhibition of MAPKAP-K1a at 10 uM; summary of the method: as §1
[21] = molecular target: Glycogen synthase kinase-3 beta (Homo sapiens) (UniProt P49841); test: Inhibition of GSK3b at 10 uM; summary of the method: as §1
[22] = molecular target: Mitogen-activated protein kinase 1 (Homo sapiens) (UniProt P28482); test: Inhibition of MAPK2/ERK2 at 10 uM; summary of the method: as §1
[23] = Oral bioavailability in rat; format: ADME, organism-based; details: Sprague-Dawley, in vivo; summary of the method: as §2
[24] = Aqueous solubility at pH 6.5; format: physicochemical
Summary of the method: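 Thermodynamic shake-flask method: crystalline solid (0.5 mg, crystallinity confirmed by polarizing microscopy) in 0.5 mL 10 mM potassium phosphate, pH 6.5, swirled 24 h at room temperature. Filtered aliquots were quantified by HPLC-PDA against a calibration curve.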

[25] = molecular target: T2, Lymphokine-activated killer T-cell-originated protein kinase (Homo sapiens) (UniProt Q96KB5); test: Inhibition of PBK at 10 uM; summary of the method: as §1
T2 sequence (whole entry): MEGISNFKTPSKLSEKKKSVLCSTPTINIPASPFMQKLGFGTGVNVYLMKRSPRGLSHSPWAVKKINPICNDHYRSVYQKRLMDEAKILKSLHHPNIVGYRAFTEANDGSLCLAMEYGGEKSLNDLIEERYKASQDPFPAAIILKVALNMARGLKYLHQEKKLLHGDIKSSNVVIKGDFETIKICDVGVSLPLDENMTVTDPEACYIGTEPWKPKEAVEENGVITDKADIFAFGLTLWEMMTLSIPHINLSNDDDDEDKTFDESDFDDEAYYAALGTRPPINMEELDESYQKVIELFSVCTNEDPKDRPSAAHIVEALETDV

Sequence of MAP kinase-activated protein kinase 2 (Homo sapiens) (P49137 whole entry, looked up): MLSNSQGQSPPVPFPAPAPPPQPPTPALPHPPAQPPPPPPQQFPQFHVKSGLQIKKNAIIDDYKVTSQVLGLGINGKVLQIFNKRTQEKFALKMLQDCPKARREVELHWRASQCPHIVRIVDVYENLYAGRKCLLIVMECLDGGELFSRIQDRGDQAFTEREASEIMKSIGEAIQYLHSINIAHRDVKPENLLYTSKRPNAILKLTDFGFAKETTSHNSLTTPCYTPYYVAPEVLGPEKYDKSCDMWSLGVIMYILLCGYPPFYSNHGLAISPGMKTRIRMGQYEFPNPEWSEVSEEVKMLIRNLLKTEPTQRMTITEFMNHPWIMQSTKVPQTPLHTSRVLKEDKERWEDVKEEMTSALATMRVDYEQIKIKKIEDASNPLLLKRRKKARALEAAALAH
Sequence of Ribosomal protein S6 kinase alpha-5 (Homo sapiens) (O75582 whole entry, looked up): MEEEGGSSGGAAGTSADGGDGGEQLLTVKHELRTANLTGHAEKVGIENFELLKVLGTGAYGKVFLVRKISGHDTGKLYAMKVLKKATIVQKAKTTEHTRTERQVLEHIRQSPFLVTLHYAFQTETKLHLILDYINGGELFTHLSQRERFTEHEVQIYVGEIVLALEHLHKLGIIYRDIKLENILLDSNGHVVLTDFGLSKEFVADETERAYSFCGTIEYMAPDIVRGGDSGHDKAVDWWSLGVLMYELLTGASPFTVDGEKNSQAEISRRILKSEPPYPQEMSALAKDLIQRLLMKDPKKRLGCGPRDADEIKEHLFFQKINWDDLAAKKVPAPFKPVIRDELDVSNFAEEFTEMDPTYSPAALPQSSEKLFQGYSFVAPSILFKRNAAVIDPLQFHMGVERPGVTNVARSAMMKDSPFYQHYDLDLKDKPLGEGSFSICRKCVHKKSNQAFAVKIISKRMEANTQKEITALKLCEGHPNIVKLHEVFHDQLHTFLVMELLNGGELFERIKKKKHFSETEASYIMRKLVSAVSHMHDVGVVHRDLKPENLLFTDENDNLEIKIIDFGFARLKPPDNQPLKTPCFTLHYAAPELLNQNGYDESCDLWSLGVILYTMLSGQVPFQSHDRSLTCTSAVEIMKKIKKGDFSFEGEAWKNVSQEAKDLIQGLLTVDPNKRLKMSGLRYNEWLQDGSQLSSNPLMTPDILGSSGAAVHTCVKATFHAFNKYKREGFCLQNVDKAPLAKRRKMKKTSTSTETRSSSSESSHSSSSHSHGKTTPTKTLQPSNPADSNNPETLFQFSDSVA
Sequence of Mitogen-activated protein kinase 14 (Homo sapiens) (Q16539 whole entry): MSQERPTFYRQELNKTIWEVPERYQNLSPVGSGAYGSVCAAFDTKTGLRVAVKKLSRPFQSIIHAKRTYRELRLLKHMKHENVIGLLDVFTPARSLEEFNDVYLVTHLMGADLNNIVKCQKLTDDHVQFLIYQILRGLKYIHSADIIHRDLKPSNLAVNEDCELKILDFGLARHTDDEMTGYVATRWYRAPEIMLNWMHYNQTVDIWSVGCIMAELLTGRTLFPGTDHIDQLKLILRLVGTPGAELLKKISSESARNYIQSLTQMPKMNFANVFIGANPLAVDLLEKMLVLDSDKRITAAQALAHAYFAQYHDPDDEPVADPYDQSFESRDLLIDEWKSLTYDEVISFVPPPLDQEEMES
Sequence of Mitogen-activated protein kinase 1 (Homo sapiens) (P28482 whole entry): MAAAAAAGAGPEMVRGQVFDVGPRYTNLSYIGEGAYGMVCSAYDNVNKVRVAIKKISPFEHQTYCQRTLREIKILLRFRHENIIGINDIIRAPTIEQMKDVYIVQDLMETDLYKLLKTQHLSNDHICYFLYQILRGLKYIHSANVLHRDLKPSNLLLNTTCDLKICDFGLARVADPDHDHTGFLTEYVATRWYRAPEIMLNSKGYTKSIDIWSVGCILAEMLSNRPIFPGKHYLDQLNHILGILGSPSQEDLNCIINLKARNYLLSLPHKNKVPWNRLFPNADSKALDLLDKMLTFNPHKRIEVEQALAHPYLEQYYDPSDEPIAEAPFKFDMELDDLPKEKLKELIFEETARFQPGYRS
Sequence of Glycogen synthase kinase-3 beta (Homo sapiens) (P49841 whole entry, looked up): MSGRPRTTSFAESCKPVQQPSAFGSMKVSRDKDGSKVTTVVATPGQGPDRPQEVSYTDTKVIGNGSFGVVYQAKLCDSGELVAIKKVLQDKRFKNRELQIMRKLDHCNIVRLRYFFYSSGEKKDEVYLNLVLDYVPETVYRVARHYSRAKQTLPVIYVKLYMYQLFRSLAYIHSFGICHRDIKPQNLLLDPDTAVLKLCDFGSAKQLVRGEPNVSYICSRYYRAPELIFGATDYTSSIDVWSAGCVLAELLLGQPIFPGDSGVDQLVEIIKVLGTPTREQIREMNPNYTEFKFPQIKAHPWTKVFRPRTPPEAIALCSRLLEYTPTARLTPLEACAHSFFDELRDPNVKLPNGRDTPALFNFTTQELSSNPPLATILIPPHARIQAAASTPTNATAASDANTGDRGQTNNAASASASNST
Sequence of Mitogen-activated protein kinase 8 (Homo sapiens) (P45983 whole entry): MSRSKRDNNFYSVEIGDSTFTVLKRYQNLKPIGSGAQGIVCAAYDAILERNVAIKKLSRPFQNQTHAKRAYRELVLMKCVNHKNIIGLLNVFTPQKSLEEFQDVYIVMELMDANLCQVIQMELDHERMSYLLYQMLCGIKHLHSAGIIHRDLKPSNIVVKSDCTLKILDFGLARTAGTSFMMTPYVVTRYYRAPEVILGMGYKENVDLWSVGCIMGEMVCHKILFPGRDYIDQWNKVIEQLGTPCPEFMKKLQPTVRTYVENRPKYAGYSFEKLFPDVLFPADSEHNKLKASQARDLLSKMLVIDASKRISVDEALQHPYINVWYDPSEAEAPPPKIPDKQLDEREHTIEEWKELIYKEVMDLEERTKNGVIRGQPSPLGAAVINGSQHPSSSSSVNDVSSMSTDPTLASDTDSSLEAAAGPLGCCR
Sequence of Rho-associated protein kinase 2 (Homo sapiens) (O75116 whole entry, looked up): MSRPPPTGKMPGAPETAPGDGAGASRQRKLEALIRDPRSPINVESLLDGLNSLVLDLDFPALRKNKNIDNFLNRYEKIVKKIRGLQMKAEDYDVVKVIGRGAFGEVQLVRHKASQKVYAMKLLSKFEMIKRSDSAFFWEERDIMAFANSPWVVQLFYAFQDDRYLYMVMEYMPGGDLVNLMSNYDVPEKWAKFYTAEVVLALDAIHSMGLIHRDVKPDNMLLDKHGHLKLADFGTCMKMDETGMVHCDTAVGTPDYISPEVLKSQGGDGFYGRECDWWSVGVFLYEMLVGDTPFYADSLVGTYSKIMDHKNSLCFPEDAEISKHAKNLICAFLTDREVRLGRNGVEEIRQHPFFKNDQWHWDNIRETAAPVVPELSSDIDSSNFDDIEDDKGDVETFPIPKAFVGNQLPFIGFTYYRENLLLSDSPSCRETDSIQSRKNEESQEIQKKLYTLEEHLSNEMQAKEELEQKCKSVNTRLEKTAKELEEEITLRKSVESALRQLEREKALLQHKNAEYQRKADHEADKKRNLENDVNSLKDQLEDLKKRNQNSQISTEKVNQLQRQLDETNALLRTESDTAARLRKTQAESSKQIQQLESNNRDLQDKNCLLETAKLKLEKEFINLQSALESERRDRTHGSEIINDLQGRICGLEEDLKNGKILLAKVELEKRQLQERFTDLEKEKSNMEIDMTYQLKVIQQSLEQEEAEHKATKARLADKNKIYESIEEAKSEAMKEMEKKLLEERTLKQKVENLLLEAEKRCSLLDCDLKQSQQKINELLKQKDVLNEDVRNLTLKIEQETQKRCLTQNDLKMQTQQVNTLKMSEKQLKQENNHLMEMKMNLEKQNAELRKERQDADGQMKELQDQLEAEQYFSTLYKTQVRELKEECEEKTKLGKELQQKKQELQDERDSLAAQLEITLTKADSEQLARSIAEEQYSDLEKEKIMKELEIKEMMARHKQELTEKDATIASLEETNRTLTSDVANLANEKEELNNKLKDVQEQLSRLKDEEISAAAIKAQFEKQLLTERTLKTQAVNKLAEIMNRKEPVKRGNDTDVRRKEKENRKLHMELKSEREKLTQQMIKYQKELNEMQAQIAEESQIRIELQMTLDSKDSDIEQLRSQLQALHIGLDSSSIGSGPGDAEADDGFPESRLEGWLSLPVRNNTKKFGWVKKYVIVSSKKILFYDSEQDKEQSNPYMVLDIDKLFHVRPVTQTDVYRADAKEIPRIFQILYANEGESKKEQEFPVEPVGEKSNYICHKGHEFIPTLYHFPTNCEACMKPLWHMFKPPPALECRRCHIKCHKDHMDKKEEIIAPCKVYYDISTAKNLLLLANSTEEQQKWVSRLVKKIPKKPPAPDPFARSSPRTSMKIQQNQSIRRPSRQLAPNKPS

inhibition [1] [%]	Vd [2] [L/kg]	inhibition (Homo sapiens) [%]	inhibition [3] [%]	AUC (Rattus norvegicus [4]) [µg·h/mL]	inhibition [5] [%]	inhibition [6] [%]	inhibition [7] [%]	inhibition [8] [%]	CLhep predicted [9] [mL/min/kg]	inhibition [10] [%]	half-life [11] [min]	AUC (Rattus norvegicus [12]) [µg·h/mL]	inhibition [13] [%]	inhibition [14] [%]	inhibition [15] [%]	inhibition [16] [%]	inhibition [17] [%]	inhibition [18] [%]	inhibition [19] [%]	Compound	other results
7	0.4	-9	10	11.5	2	-1	8	-7	5	1	210	88.3	-4	-2	0	6	3	-4	-3	CONC(=O)c1cn(C)c(=O)c(C)c1Nc1ccc(Br)cc1F	inhibition [20]: -8%; inhibition [21]: 12%; inhibition [22]: -9%; bioavailability [23]: 73%; solubility [24]: 200 µg/mL (≈ 521 µM); inhibition [25]: -4%
23	0.4	-3	13	8.9	15	9	20	-1	5	14	150	75	2	-1	7	5	-3	4	8	CCONC(=O)c1cn(C)c(=O)c(C)c1Nc1ccc(Br)cc1F	inhibition [20]: 3%; inhibition [21]: 15%; inhibition [22]: 6%; bioavailability [23]: 80%; solubility [24]: 60 µg/mL (≈ 151 µM); inhibition [25]: 3%
23	1.1	-7	13	2.26	10	13	9	15	6	8	96	12	19	18	-3	2	20	-1	11	Cc1c(Nc2ccc(Br)cc2F)c(C(=O)NOCCO)cn(C)c1=O	inhibition [20]: -9%; inhibition [21]: 17%; inhibition [22]: 6%; bioavailability [23]: 53%; solubility [24]: 450 µg/mL (≈ 1090 µM); inhibition [25]: -8%
